Assay outcomes deposited in PubChem by several laboratories.
KCNQ1 act: potentiators or activators of KCNQ1 channel, primary screen, cell-based, thallium flux, high-throughput; Potassium voltage-gated channel subfamily KQT member 1 (Homo sapiens), P51787; CHO-K1 KCNQ1, thallium flux FluxOR fluorescence; hits give high values; B-score at 10 µM; 310,000 compounds, 0.35% hits;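 active means fluorescence ratio B-score, a plate-corrected score, at least three library SD, with initial intensity B-score within 5 SD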
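System: Stable KCNQ1 CHO-K1 line | Incubation: 90 min dye loading and 20 min compound exposure, both at room temperature | Measure: Ratio B score | Medium: Assay buffer for compound exposure, DMSO matched across wells | Compound dosing: Single-concentration screen | Probe or stimulus: K+/Tl+ depolarizing stimulus | Measured by: Kinetic FluxOR fluorescence, 10 s baseline plus 110 s post-stimulus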
KCNQ1 block: inhibitors of human KCNQ1 channel, primary screen, cell-based, thallium flux, high-throughput. Potassium voltage-gated channel subfamily KQT member 1 (Homo sapiens), P51787. CHO-K1 KCNQ1, FluxOR thallium flux fluorescence; hits give high values. B-score at 10 µM. 310,000 compounds, 1.3% hits. AID 2642, 2010;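 active means compounds whose thallium flux B-score, printed positive for inhibition, exceeds three library SD while starting fluorescence stays within three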;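 further: channel opened by potassium depolarization with thallium stimulus after 20 min compound exposure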
KCNK3 inh: human KCNK3 channel inhibitors, primary screen, CHO cells, FluxOR thallium flux, B-score; 340,000 compounds, 0.84% hits; AID 602410, 2012; B-score at 10 µM; FluxOR fluorescence; hits give low values; Potassium channel subfamily K member 3 (Homo sapiens), O14649;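 active means B-score under library mean minus 4 SD, starting fluorescence ratio at most library mean plus 5 SD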;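 further: more negative B-score means stronger inhibition of thallium flux through KCNK3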
Cl transport mod: KCC2 cotransporter modulators, thallium flux, primary screen, cell-based, HEK293 KCC2, FluoZin-2 fluorescence, MLSMR; Solute carrier family 12 member 5 (Homo sapiens), Q9H2X9; KCC2 cells, thallium flux FluoZin-2 fluorescence; B-score of Tl+ flux slope (higher = more flux/activation; lower = inhibition) at 10 µM; 190,000 compounds, 2.2% hits;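 active means thallium flux slope and its plate-corrected score both differing from the plate sample mean at a set confidence after two filtering rounds, in either direction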;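 further: slope of fluorescence scaled to starting intensity during 10 to 20 s after thallium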
KCNK9 inh: KCNK9 potassium channel inhibitors, primary screen, HEK293 cells, thallium flux; Potassium channel subfamily K member 9 (Homo sapiens), Q9NPC2; FluxOR thallium flux fluorescence; hits give low values; B-score at 10 µM; 310,000 compounds, 1.2% hits; AID 488922, 2010;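 active means ratio B-score over 3 SD below the library mean, with starting fluorescence within 5 SD of its mean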;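 further: negative B-score means less thallium flux so channel inhibition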
hERG rescue: hERG rescue from dofetilide block, primary screen, cell-based, CHO-hERG, FluxOR thallium flux, dofetilide IC70 | Voltage-gated inwardly rectifying potassium channel KCNH2 (Homo sapiens), Q12809 | dofetilide IC70 present | activation (rescue from dofetilide block), less the hit threshold, % at 10 µM | 310,000 compounds, 0.51% hits;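 active means activation above the mean of controls blocked by dofetilide plus 5 SD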;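 further: thallium influx through hERG after potassium depolarization seen as dye fluorescence rise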
Numbers without * were called inactive; i = inactive; . = no result shown. Most compounds without a hit are left out; they make up all but 4.1% or so of the library.

SMILES	KCNQ1 act	KCNQ1 block	KCNK3 inh	Cl transport mod	KCNK9 inh	hERG rescue
COc1ccccc1-n1c(SCC(=O)Nc2cc(C)on2)nc2c(c1=O)SCC2	i	i	i	.	i	-6
c1cc2c3c(cccc3c1)NC1(CCC3(CC1)Nc1cccc4cccc(c14)N3)N2	i	11*	i	-0.39	i	-8
Cc1cc(C(=O)Nn2c(-c3ccc(Br)cc3)nc3ccccc3c2=O)ccc1[N+](=O)[O-]	i	6*	i	-0.34	i	-10
O=C(NCC1CCCO1)c1sc(=S)n2c1[nH]c(=O)c1ccc(C(=O)N3CCCCC3)cc12 (stereo not given)	i	i	i	-1.1	i	-21
CC1(C)SC(=S)N(/N=C/c2ccccc2O)C1N(O)C(=O)Nc1ccccc1 (stereo not given)	i	8*	i	-0.43	i	-16
COc1ccc(S(=O)(=O)N2CCN(C(=O)/C=C/c3ccco3)CC2)cc1	.	.	i	.	.	.
O=C(O)c1cc([N+](=O)[O-])ccc1N1CCCCC1	i	i	i	-0.62	i	-3
Cc1ccc(C(=O)Oc2ccc([N+](=O)[O-])cc2)cc1S(=O)(=O)N1CCCCCC1	i	i	i	-0.93	-8.1*	-8
On1cnnc1-c1ccccc1	i	i	i	.	i	-6
Cc1ccc(NC(=O)COc2ccccc2CNC(C)(C)CC(C)(C)C)cc1	i	8*	i	0.61	i	-19
O=C(CSc1nnnn1-c1ccccc1)N1CCc2ccccc21	i	i	i	-1.3	i	1
O=C1CC(c2cccc(O)c2)Oc2ccccc21 (stereo not given)	.	.	i	.	.	.
FC(F)(F)c1cnc(NNC(=S)Nc2ccc(Cl)cc2)c(Cl)c1	i	i	i	30*	i	-7
CCOC(=O)CSc1nc2c(sc(=S)n2Cc2ccco2)c(=O)n1-c1ccccc1	i	i	-11*	.	i	-5
Clc1cccc(-c2ccc(-c3nc4ccccn4c3NCc3ccccc3)cc2)c1	.	.	-9.6*	.	.	.
Cc1ccc(/C(=N/Nc2nc3ccccc3s2)C2=C(O)c3ccccc3C2=O)cc1	i	10*	i	-1.2	i	-16
CC/C(=N/NC(=O)c1ccc(Br)o1)c1ccc(Cl)cc1	10*	i	i	1.7	i	-1
Cc1oc2cc([N+](=O)[O-])c(O)c([N+](=O)[O-])c2c1C(=O)c1ccc(Cl)cc1	i	6*	i	-2.2	i	-10
O=c1c(CN2CCN(Cc3ccccc3F)C(CCO)C2)coc2ccccc12 (stereo not given)	i	i	i	.	i	-4
C=CC[C@@H](CC(=O)N[C@H](CO)Cc1ccccc1)C(=O)N[C@@H](COC(=O)[C@@H](CC=C)CC(=O)OC(C)(C)C)Cc1ccccc1	.	.	i	.	.	.
Cn1c(N)c(S(=O)(=O)N2CCN(c3ccccc3F)CC2)c(=O)n(C)c1=O	i	i	i	.	i	-10
Cc1ccc(F)c(Oc2cc(NN3CCCCC3)c([N+](=O)[O-])cc2[N+](=O)[O-])c1	i	i	i	.	-7.3*	-9
COc1ccc(C#Cc2ccc3c(c2)c(=O)c2ccccc2n3C)cc1	i	i	i	.	-7.4*	-20
COc1cccc(-c2cc(C(=O)N3CC4(C)CC3CC(C)(C)C4)no2)c1 (stereo not given)	i	i	i	.	-6.8*	-9
O=C(Nc1ccccc1F)Nc1cc(S(=O)(=O)N2CCOCC2)ccc1N1CCCC1	i	i	i	0.26	i	-13
SMILES	KCNQ1 act	KCNQ1 block	KCNK3 inh	Cl transport mod	KCNK9 inh	hERG rescue
Cc1ccc(CNC(=O)c2ccc(Cn3nc(C)c(Cl)c3C)o2)cc1	i	i	i	.	-7*	-18
Cc1cccc(C(=O)N=c2c(C#N)cc3c(=O)n4cccc(C)c4nc3n2Cc2ccco2)c1	i	7*	i	0.017	i	-17
Oc1ccc(C[C@H]2CNCCN2CCC23CC4CC(CC(C4)C2)C3)cc1	i	6*	i	.	i	-3
CCc1ccc(CNC(=O)CCCC(=O)n2nc(C)c3ccccc32)cc1	i	i	i	.	i	-7
COC(=O)Cc1c(C)c2ccc(OCC(=O)N(C)C3CCS(=O)(=O)C3)cc2oc1=O (stereo not given)	i	i	i	.	i	-4
O=C(CSc1nc(=O)n2ccccc2n1)NCc1ccccc1	8*	i	i	.	i	-16
Cc1ccc(O)c(NC(=O)c2cccc(NC(=O)c3ccco3)c2)c1	i	i	-9.4*	.	-6.9*	-9
CC(=O)C[C@H](O)CC(=O)[C@@H]1OC(=O)CCCCCCc2ccccc21	.	.	i	.	.	.
COC(=O)c1sc(NC(=O)COc2cccc3ccccc23)nc1C	i	i	i	0.62	i	9.0*
CC1CCN(c2ccccc2NC(=S)NC(=O)c2cccs2)CC1	14*	i	i	9.5*	i	-2
CCOC(=O)Nc1sc2c(c1C(=O)OCC)CCC2	i	i	i	0.44	i	-9
Cc1cccc(-c2noc(CN(C(=O)/C=C/c3ccccc3Cl)C(C)C)n2)c1	i	i	i	-0.011	i	-10
O=C(CSc1nnc(-c2ccc(F)cc2)n1CC1CCCO1)NCc1ccco1 (stereo not given)	i	i	i	.	i	-12
CCCCNC(=O)c1onc(CSc2ccc(Cl)cc2)c1C(=O)NCCCC	i	i	i	.	i	-5
COc1cccc(/C=C/C(=O)OCC(=O)Nc2cccc(S(=O)(=O)NC3=NCCCCC3)c2)c1	.	.	i	.	.	.
COc1ccc(OC)c(-c2csc(NC(=O)c3ccccc3F)n2)c1	i	i	i	.	i	-5
Cc1cccc(C(C)C)c1NC(=O)COC(=O)CCN1C(=O)C2CC=CCC2C1=O (stereo not given)	i	i	i	.	i	-12
O=C(COC(=O)CC(c1ccccc1)c1ccccc1)Nc1cccc(F)c1	i	i	i	-0.043	i	-13
CN(C)c1ccc(/C=C/c2cccc[n+]2[O-])cc1	i	i	i	-0.41	i	-15
CN1C(=O)/C(=N\OC(=O)c2cccc3ccccc23)c2ccccc21	18*	i	i	-0.033	i	11*
CCc1ccc(C(C)NC(=O)C2CCCC2)cc1 (stereo not given)	i	i	i	.	i	4.9*
CC1=C/C(=N\NC(=S)Nc2cccnc2)CC(C)(C)C1	i	i	i	16*	i	-10
